In ChEMBL document CHEMBL1146087, “1,4-Benzodiazepines as inhibitors of respiratory syncytial virus” (J Med Chem, 2006):

Key:
[1] = system: Respiratory syncytial virus; assay: Antiviral activity against RSV RSS in Hep2 cells by whole cell XTT assay; assay type: functional, organism-based; conditions: human respiratory syncytial virus, HEp-2
In short: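 Primary whole-cell assay with XTT read-out of infected cells. Parallel cultures without virus were run to measure compound cytotoxicity. IC50 values were derived.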

HEp-2 = assay: Cytotoxicity against Hep2 cell at 50 uM; assay type: functional, cell-based; conditions: Homo sapiens
In short: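 Run alongside the whole-cell antiviral XTT assay, without virus, to measure compound toxicity to the cells. The read-out is XTT.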

[2] = system: Respiratory syncytial virus; assay: Antiviral activity against RSV RSS in Hep2 cells by ELISA; assay type: functional, organism-based; conditions: human respiratory syncytial virus, HEp-2
[3] = system: Respiratory syncytial virus; assay: Antiviral activity against RSV Long in Hep2 cells by plaque assay; assay type: functional, organism-based; conditions: human respiratory syncytial virus, HEp-2
[4] = Half life in Sprague-Dawley rat at 2 mg/kg, iv; assay type: ADME, organism-based; set-up: dose 2 mg/kg, route intravenous; conditions: in vivo
[5] = Oral bioavailability in Sprague-Dawley rat at 2 mg/kg, po; assay type: ADME, organism-based; conditions: in vivo
[6] = system: Respiratory syncytial virus; assay: Antiviral activity against RSV Long in Hep2 cells by ELISA; assay type: functional, organism-based; conditions: human respiratory syncytial virus, HEp-2
[7] = system: Respiratory syncytial virus; assay: Antiviral activity against RSV RSS in Hep2 cells by plaque assay; assay type: functional, organism-based; conditions: human respiratory syncytial virus, HEp-2
[8] = system: Respiratory syncytial virus; assay: Antiviral activity against RSV B in Hep2 cells by plaque assay; assay type: functional, organism-based; conditions: human respiratory syncytial virus, HEp-2
[9] = Half life in Sprague-Dawley rat at 2 mg/kg, po; assay type: ADME, organism-based; set-up: dose 2 mg/kg, route oral; conditions: in vivo
[10] = system: Respiratory syncytial virus; assay: Antiviral activity against RSV B in Hep2 cells by ELISA; assay type: functional, organism-based; conditions: human respiratory syncytial virus, HEp-2
[11] = Cmax in Sprague-Dawley rat at 2 mg/kg, iv; assay type: ADME, organism-based; set-up: dose 2 mg/kg, route intravenous; conditions: in vivo
[12] = system: Respiratory syncytial virus; assay: Antiviral activity against RSV A2 in Hep2 cells by plaque assay; assay type: functional, organism-based; conditions: human respiratory syncytial virus, A2, HEp-2
Rattus norvegicus [13] = assay: Volume of distribution in Sprague-Dawley rat at 2 mg/kg, po; assay type: ADME, organism-based; set-up: dose 2 mg/kg, route oral; conditions: in vivo
[14] = Tmax in Sprague-Dawley rat at 2 mg/kg, iv; assay type: ADME, organism-based; set-up: dose 2 mg/kg, route intravenous; conditions: in vivo
[15] = Cmax in Sprague-Dawley rat at 2 mg/kg, po; assay type: ADME, organism-based; set-up: dose 2 mg/kg, route oral; conditions: in vivo
[16] = Tmax in Sprague-Dawley rat at 2 mg/kg, po; assay type: ADME, organism-based; set-up: dose 2 mg/kg, route oral; conditions: in vivo
[17] = Volume of distribution in Sprague-Dawley rat at 2 mg/kg, iv; assay type: ADME, organism-based; set-up: dose 2 mg/kg, route intravenous; conditions: in vivo, read-out: Vdss
[18] = Apparent oral clearance in Sprague-Dawley rat at 20 mg/kg, po; assay type: ADME, organism-based; set-up: dose 20 mg/kg, route oral; conditions: in vivo
[19] = Tmax in Sprague-Dawley rat at 20 mg/kg, po; assay type: ADME, organism-based; set-up: dose 20 mg/kg, route oral; conditions: in vivo
[20] = Cmax in Sprague-Dawley rat at 20 mg/kg, po; assay type: ADME, organism-based; set-up: dose 20 mg/kg, route oral; conditions: in vivo
Rattus norvegicus [21] = assay: Volume of distribution in Sprague-Dawley rat at 20 mg/kg, po; assay type: ADME, organism-based; set-up: dose 20 mg/kg, route oral; conditions: in vivo
[22] = Half life in Sprague-Dawley rat at 20 mg/kg, po; assay type: ADME, organism-based; set-up: dose 20 mg/kg, route oral; conditions: in vivo
[23] = Clearance in Sprague-Dawley rat at 2 mg/kg, iv; assay type: ADME, organism-based; set-up: dose 2 mg/kg, route intravenous; conditions: in vivo

Structure (SMILES) | IC50 [1] [µM] | Activity (HEp-2) | also measured
COc1cccc(C2=NC(NC(=O)c3ccccc3OC)C(=O)Nc3ccccc32)c1 (stereo unspecified) | > 50 | Not toxic | 
COc1ccc(C(=O)NC2N=C(c3ccccc3)c3ccccc3NC2=O)c(OC)c1 (stereo unspecified) | 2.1 | Not toxic | 
O=C(Nc1ccccc1F)NC1N=C(c2ccccc2)c2ccccc2NC1=O (stereo unspecified) | 3.3 | Not toxic | IC50 [2]: 2.7 µM; IC50 [3]: 2.2 µM; half-life [4]: 3.7 h; bioavailability [5]: 76%; IC50 [6]: 2.5 µM; IC50 [7]: 3 µM; IC50 [8]: 0.75 µM; half-life [9]: 8.1 h; IC50 [10]: 1.9 µM; Cmax [11]: 1530 ng/mL; IC50 [12]: 2.8 µM; Vdss (Rattus norvegicus [13]): 7.5 L/kg; Tmax [14]: 4.8 min; Cmax [15]: 386 ng/mL; Tmax [16]: 2.6 h; Vd [17]: 2.5 L/kg
CCN(CC)C(=O)NC1N=C(c2ccccc2)c2ccccc2NC1=O (stereo unspecified) | 20.7 | Not toxic | 
COc1ccccc1C(=O)NC1N=C(c2ccccc2F)c2cc(Cl)ccc2NC1=O (stereo unspecified) | 26.2 | Not toxic | 
COc1cc2c(cc1OC)C(c1ccccc1)=NC(NC(=O)c1ccccc1OC)C(=O)N2 (stereo unspecified) | > 50 | Not toxic | 
CNc1ccccc1C(=O)NC1N=C(c2ccccc2)c2ccccc2NC1=O (stereo unspecified) | 9.6 | Not toxic | 
O=C(NC1N=C(c2ccccc2)c2ccccc2NC1=O)c1ccc([N+](=O)[O-])cc1 (stereo unspecified) | 6.7 | Not toxic | 
COc1ccccc1C(=O)NC1N=C(c2ccc(C(F)(F)F)cc2)c2ccccc2NC1=O (stereo unspecified) | > 50 | Not toxic | 
CC(C)(C)C(=O)NC1N=C(c2ccccc2)c2ccccc2NC1=O (stereo unspecified) | 16.7 | Not toxic | 
COc1ccc(F)cc1C(=O)NC1N=C(c2ccccc2)c2ccccc2NC1=O (stereo unspecified) | 1.5 | Not toxic | CL/F [18]: 981 mL/min/kg; Tmax [19]: 3.33 h; Cmax [20]: 10.3 ng/mL
COc1cc([N+](=O)[O-])ccc1C(=O)NC1N=C(c2ccccc2)c2ccccc2NC1=O (stereo unspecified) |  | Not toxic | IC50 [2]: 2.5 µM; IC50 [3]: 0.9 µM; CL/F [18]: 18.8 mL/min/kg; IC50 [6]: 1.2 µM; IC50 [7]: 1.8 µM; IC50 [8]: < 0.3 µM; Vdss (Rattus norvegicus [21]): 9.8 L/kg; IC50 [10]: 1.3 µM; half-life [22]: 5.8 h; Tmax [19]: 3 h; Cmax [20]: 1670 ng/mL
COc1cc([N+](=O)[O-])ccc1C(=O)NC1N=C(c2ccccc2)c2ccccc2N(C)C1=O (stereo unspecified) | > 50 | Not toxic | 
COc1ccccc1C(=O)NC1N=C(c2ccccc2)c2ccccc2NC1=O (stereo unspecified) | 2.3 | Not toxic | half-life [4]: 0.4 h; bioavailability [5]: 4%; clearance [23]: 71.2 mL/min/kg; Cmax [11]: 798 ng/mL; Tmax [14]: 4.8 min; Cmax [15]: 19.3 ng/mL; Tmax [16]: 0.8 h; Vd [17]: 2.4 L/kg
CCOc1ccccc1C(=O)NC1N=C(c2ccccc2)c2ccccc2NC1=O (stereo unspecified) | 3.6 | Not toxic | 
CN1C(=O)C(NC(=O)Nc2ccccc2F)N=C(c2ccccc2)c2ccccc21 (stereo unspecified) | > 50 | Not toxic | 
COc1cc(S(C)(=O)=O)ccc1C(=O)NC1N=C(c2ccccc2)c2ccccc2NC1=O (stereo unspecified) | 2 | Not toxic | 
O=C(NC1N=C(c2ccccc2)c2ccc(Cl)cc2NC1=O)c1cccs1 (stereo unspecified) | 26.7 | Not toxic | 
O=C(NC1N=C(c2cccc(C(F)(F)F)c2)c2ccccc2NC1=O)c1ccco1 (stereo unspecified) | 18.8 | Not toxic | 
O=C(NC1N=C(c2ccccc2)c2ccccc2NC1=O)c1cccs1 (stereo unspecified) | 5.6 | Not toxic | 

Structure (SMILES) | IC50 [1] [µM] | Activity (HEp-2) | also measured
O=C1Nc2ccccc2C(c2ccccc2)=NC1NC(=O)C1CCCO1 (stereo unspecified) | 17.4 | Not toxic | 
O=C(NC1N=C(c2ccccc2)c2ccccc2NC1=O)c1cccc(OC(F)(F)F)c1 (stereo unspecified) | 14.6 | Not toxic | 
COc1cc([N+](=O)[O-])ccc1C(=O)N(C)C1N=C(c2ccccc2)c2ccccc2NC1=O (stereo unspecified) | 25.1 | Not toxic | 
O=C1Nc2ccccc2C(c2ccccc2)=NC1N1CCOCC1 (stereo unspecified) | > 50 | Not toxic | 
COc1ccc(C(=O)NC2N=C(C)c3ccccc3NC2=O)cc1 (stereo unspecified) | > 50 | Not toxic | 
COc1cccc(C(=O)NC2N=C(c3ccccc3)c3ccccc3NC2=O)c1 (stereo unspecified) | 6.6 | Not toxic | 
COc1ccccc1C(=O)NC1N=C(c2ccccc2)c2ccc(C)cc2NC1=O (stereo unspecified) | 19.2 | Not toxic | 
COc1ccccc1C(=O)NC1N=C(c2ccccc2)c2cc(Cl)ccc2NC1=O (stereo unspecified) | 6.1 | Not toxic | 
O=C(NC1N=C(c2ccc(C(F)(F)F)cc2)c2ccccc2NC1=O)c1ccco1 (stereo unspecified) | > 50 | Not toxic | 
O=C(NC1N=C(c2ccccc2F)c2cc(Cl)ccc2NC1=O)c1ccco1 (stereo unspecified) | 41.3 | Not toxic | 
O=C(NC1N=C(c2ccccc2)c2ccccc2NC1=O)c1ccccc1CN1CCOCC1 (stereo unspecified) | 20.7 | Not toxic | 
CC(C)C(=O)NC1N=C(c2ccccc2)c2ccccc2NC1=O (stereo unspecified) | 9.5 | Not toxic | 
O=C1Nc2ccccc2C(c2ccccc2)=NC1NC(=O)N1CCOCC1 (stereo unspecified) | 9.7 | Not toxic | 
O=C(NC1N=C(C2CCCCC2)c2ccccc2NC1=O)c1ccco1 (stereo unspecified) | > 50 | Not toxic | 
O=C(NC1N=C(c2cccc(Cl)c2)c2ccccc2NC1=O)c1ccco1 (stereo unspecified) | 6.9 | Not toxic | 
O=C(NC1N=C(c2ccccc2)c2ccccc2NC1=O)c1ccccc1OC(F)(F)F (stereo unspecified) | 14.4 | Not toxic | 
Cc1cc(C(=O)NC2N=C(c3ccccc3)c3ccccc3NC2=O)oc1C (stereo unspecified) | 2.8 | Not toxic | 
CN1CCN(C(=O)NC2N=C(c3ccccc3)c3ccccc3NC2=O)CC1 (stereo unspecified) | 9.3 | Not toxic | 
O=C(Nc1ccccc1F)NC1N=C(C2CCCCC2)c2ccccc2NC1=O (stereo unspecified) | > 50 | Not toxic | 
CCN(CC)C1N=C(c2ccccc2)c2ccccc2NC1=O (stereo unspecified) | > 50 | Not toxic | 

Structure (SMILES) | IC50 [1] [µM] | Activity (HEp-2) | also measured
COc1ccc(C2=NC(NC(=O)c3ccccc3OC)C(=O)Nc3ccccc32)cc1 (stereo unspecified) | > 50 | Not toxic | 
O=C(NC1N=C(c2ccccc2)c2ccccc2NC1=O)c1ccccc1C1CCCCC1 (stereo unspecified) | > 50 | Not toxic | 
COc1ccc2c(c1)C(c1ccccc1)=NC(NC(=O)c1ccccc1OC)C(=O)N2 (stereo unspecified) | > 50 | Not toxic | 
COc1ccccc1CNC1N=C(c2ccccc2)c2ccccc2NC1=O (stereo unspecified) | 27.3 | Not toxic | 
O=C(NC1N=C(c2ccccc2)c2ccccc2NC1=O)c1ccco1 (stereo unspecified) | 3.2 | Not toxic | 
O=C(NC1N=C(c2ccccc2)c2ccccc2NC1=O)c1ccccc1 (stereo unspecified) | 5.5 | Not toxic | 
COc1ccccc1C(=O)NC1N=C(c2ccc(F)cc2)c2ccccc2NC1=O (stereo unspecified) | 16.5 | Not toxic | 
COc1ccccc1C(=O)NC1N=C(c2cccc(C(F)(F)F)c2)c2ccccc2NC1=O (stereo unspecified) | 16.7 | Not toxic | 
O=C(NC1N=C(c2ccccc2)c2ccccc2NC1=O)C1CCCCC1 (stereo unspecified) |  | Not toxic | 
COc1ccc(CNC2N=C(c3ccccc3)c3ccccc3NC2=O)cc1 (stereo unspecified) |  | Not toxic | 
COc1cc(Cl)ccc1C(=O)NC1N=C(c2ccccc2)c2ccccc2NC1=O (stereo unspecified) | 5.9 | Not toxic | CL/F [18]: 288 mL/min/kg; Vdss (Rattus norvegicus [21]): 98.3 L/kg; half-life [22]: 2.7 h; Tmax [19]: 1 h; Cmax [20]: 273 ng/mL
CCCOc1ccccc1C(=O)NC1N=C(c2ccccc2)c2ccccc2NC1=O (stereo unspecified) | 40.2 | Not toxic | 
O=C(Nc1ccccc1F)OC1N=C(c2ccccc2)c2ccccc2NC1=O (stereo unspecified) | 16.1 | Not toxic | 
O=C(NC1N=C(c2ccccc2)c2ccccc2NC1=O)c1cccc([N+](=O)[O-])c1 (stereo unspecified) | 7.4 | Not toxic | 
COc1ccc(C(=O)NC2N=C(c3ccccc3)c3ccccc3NC2=O)cc1 (stereo unspecified) | 3.6 | Not toxic | 
O=C(NC1N=C(c2ccccc2)c2ccccc2NC1=O)c1cccc(C(F)(F)F)c1 (stereo unspecified) | 7.5 | Not toxic | 
CN(C)c1ccccc1C(=O)NC1N=C(c2ccccc2)c2ccccc2NC1=O (stereo unspecified) | 4.8 | Not toxic | 
O=C(NC1N=C(c2ccccc2)c2ccccc2NC1=O)c1ccc(N2CCOCC2)cc1Cl (stereo unspecified) | 3.4 | Not toxic | 
